Assay results taken from ChEMBL document CHEMBL1821706, “Unprecedented citrinin trimer tricitinol B functions as a novel topoisomerase IIα inhibitor” (J Med Chem, 2011).
Active and inactive are the calls of the source.

How the values were obtained:
HL-60 [1] = experiment: Induction of apoptosis in human HL60 cells assessed as PARP cleavage at 10 uM after 24 hrs by Western blotting preincubated for 2 hrs with 20 uM pancaspase inhibitor Z-VAD-FMK; assay type: functional, cell-based
Method in brief: (§1)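 HL60 cells were pretreated with 20 μM Z-IETD-FMK, Z-LEHD-FMK or Z-VAD-FMK, then cultured with 10 μM compound for 24 h. Cleaved PARP and caspases were probed by Western blot. Three independent experiments were run.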

HL-60 [2] = experiment: Induction of apoptosis in human HL60 cells assessed as caspase 8 cleavage at 10 uM after 24 hrs by Western blotting preincubated for 2 hrs with 20 uM caspase 8 inhibitor Z-IETD-FMK; assay type: functional, cell-based; method in brief: as §1
HCT-116 [3] = experiment: Induction of apoptosis in human HCT116 cells assessed as Bid cleavage at 2.5 to 10 uM after 24 hrs by Western blotting; assay type: functional, cell-based
Method in brief: (§2)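 Cells (2×10^5/mL) were exposed to 2.5–10 μM for 24 h, then whole-cell lysates were made. Pro-/cleaved caspase-3, caspase-8, pro-/cleaved caspase-9, PARP (116 kDa full length, 85 kDa fragment) and Bid were probed by Western blot with ECL detection.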

HCT-116 [4] = experiment: Induction of apoptosis in human HCT116 cells assessed as activation of caspase 9 at 2.5 to 10 uM after 24 hrs by Western blotting; assay type: functional, cell-based; method in brief: as §2
HL-60 [5] = experiment: Induction of apoptosis in human HL60 cells assessed as activation of caspase 9 at 2.5 to 10 uM after 24 hrs by Western blotting; assay type: functional, cell-based; method in brief: as §2
HCT-116 [6] = experiment: Induction of apoptosis in human HCT116 cells assessed as activation of caspase 8 at 2.5 to 10 uM after 24 hrs by Western blotting; assay type: functional, cell-based; method in brief: as §2
HL-60 [7] = experiment: Induction of apoptosis in human HL60 cells assessed as activation of caspase 8 at 2.5 to 10 uM after 24 hrs by Western blotting; assay type: functional, cell-based; method in brief: as §2
HL-60 [8] = experiment: Induction of apoptosis in human HL60 cells assessed as increase in cleaved PARP levels after 24 hrs by Western blotting; assay type: functional, cell-based; method in brief: as §2
HCT-116 [9] = experiment: Induction of apoptosis in human HCT116 cells assessed as increase in cleaved caspase 3 levels after 24 hrs by Western blotting; assay type: functional, cell-based; method in brief: as §2
HL-60 [10] = experiment: Induction of apoptosis in human HL60 cells assessed as increase in cleaved caspase 3 levels after 24 hrs by Western blotting; assay type: functional, cell-based; method in brief: as §2
HCT-116 [11] = experiment: Induction of apoptosis in human HCT116 cells assessed as decrease in procaspase 3 expression after 24 hrs by Western blotting; assay type: functional, cell-based; method in brief: as §2
HL-60 [12] = experiment: Induction of apoptosis in human HL60 cells assessed as decrease in procaspase 3 expression after 24 hrs by Western blotting; assay type: functional, cell-based; method in brief: as §2
HL-60 [13] = experiment: Induction of apoptosis in human HL60 cells assessed as DNA ladder formation after 24 hrs using Annexin-V/PI double-staining by flow cytometric analysis; assay type: functional, cell-based
Method in brief: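 HL60 cells were treated with 2.5, 5.0, 7.5 or 10.0 μM for 24 h for DNA ladder analysis, representative of three experiments. Apoptotic fractions were measured after 2.5–10 μM for 24 h, or 10 μM over a time course, by Annexin/PI staining and flow cytometry (early plus late apoptotic cells), as mean ± SD of three experiments.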

MCF7 [14] = experiment: Drug resistance index, ratio of IC50 for adriyamycin-resistant human MCF7 cells to IC50 for human MCF7 cells; assay type: functional
MCF7 [15] = experiment: Cytotoxicity against adriyamycin-resistant human MCF7 cells over expressing P-glycoprotein after 72 hrs by SRB assay; assay type: functional, cell-based; details: MCF7, 72 h
Method in brief: (§3)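 Adherent human tumour lines were seeded and exposed in triplicate to graded compound concentrations at 37 °C for 72 h. Growth was read by sulforhodamine B staining. IC50 (50% growth inhibition) was obtained by the Logit method from at least three independent experiments and reported as mean ± SD.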

HMEC [16] = experiment: Cytotoxicity against human HMEC cells after 72 hrs by MTT assay; assay type: cell-based
MCF7 [17] = experiment: Cytotoxicity against human MCF7 cells after 72 hrs by SRB assay; assay type: functional, cell-based; details: MCF7, 72 h; method in brief: as §3
A-431 = experiment: Cytotoxicity against human A431 cells after 72 hrs by SRB assay; assay type: functional, cell-based; details: A-431, 72 h, pooled result: one value given for 15 cell lines, strains, targets or settings; method in brief: as §3
KB = experiment: Cytotoxicity against human KB cells after 72 hrs by SRB assay; assay type: functional, cell-based; method in brief: as §3
HCT-116 [18] = experiment: Cytotoxicity against human HCT116 cells after 72 hrs by SRB assay; assay type: functional, cell-based; details: HCT-116, 72 h; method in brief: as §3
[19] = target: DNA topoisomerase 2-alpha (Homo sapiens) (UniProt P11388); experiment: Induction of human topoisomerase 2alpha-mediated poststrand-passage DNA cleavage after 6 mins by agarose gel electrophoresis
Sequence of DNA topoisomerase 2-alpha (Homo sapiens) (P11388 whole entry): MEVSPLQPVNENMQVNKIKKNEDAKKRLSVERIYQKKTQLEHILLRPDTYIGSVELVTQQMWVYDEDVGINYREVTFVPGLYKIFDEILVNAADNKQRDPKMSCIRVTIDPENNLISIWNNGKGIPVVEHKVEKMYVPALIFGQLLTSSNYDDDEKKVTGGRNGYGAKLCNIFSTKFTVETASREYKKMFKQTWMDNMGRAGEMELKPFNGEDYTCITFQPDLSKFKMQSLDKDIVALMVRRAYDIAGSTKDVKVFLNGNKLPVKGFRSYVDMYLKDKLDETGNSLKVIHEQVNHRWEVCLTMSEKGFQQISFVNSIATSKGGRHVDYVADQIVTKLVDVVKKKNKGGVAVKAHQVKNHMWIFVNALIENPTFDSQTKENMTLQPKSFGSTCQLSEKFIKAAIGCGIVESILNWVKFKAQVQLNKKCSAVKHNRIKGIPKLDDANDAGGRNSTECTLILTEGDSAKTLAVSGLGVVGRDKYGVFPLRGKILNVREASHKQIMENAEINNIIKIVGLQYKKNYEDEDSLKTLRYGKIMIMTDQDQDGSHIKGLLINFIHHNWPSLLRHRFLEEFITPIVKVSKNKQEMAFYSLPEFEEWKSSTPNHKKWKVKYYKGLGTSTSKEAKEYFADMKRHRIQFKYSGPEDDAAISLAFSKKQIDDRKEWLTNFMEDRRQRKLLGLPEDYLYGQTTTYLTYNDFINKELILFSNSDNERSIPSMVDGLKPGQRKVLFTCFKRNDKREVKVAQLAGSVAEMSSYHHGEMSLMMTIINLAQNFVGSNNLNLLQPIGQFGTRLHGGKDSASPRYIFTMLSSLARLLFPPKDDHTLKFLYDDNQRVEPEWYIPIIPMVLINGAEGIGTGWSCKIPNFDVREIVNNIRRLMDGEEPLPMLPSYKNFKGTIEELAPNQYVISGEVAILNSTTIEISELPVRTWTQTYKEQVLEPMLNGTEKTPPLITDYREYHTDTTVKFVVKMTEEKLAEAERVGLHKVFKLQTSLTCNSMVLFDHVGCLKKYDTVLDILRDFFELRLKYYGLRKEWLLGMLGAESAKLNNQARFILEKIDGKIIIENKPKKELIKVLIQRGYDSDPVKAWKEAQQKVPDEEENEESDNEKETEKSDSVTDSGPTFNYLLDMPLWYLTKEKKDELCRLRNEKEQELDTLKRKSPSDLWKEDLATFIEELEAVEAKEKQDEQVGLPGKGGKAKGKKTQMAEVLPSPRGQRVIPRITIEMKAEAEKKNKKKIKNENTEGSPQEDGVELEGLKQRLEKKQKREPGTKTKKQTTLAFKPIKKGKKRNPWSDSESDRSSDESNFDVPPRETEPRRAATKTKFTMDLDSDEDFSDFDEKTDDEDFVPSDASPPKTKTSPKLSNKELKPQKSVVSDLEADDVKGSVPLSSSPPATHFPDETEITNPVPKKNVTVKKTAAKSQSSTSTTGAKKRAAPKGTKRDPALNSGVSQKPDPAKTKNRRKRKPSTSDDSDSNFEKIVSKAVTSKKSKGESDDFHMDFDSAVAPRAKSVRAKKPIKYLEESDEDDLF
Method in brief: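 Supercoiled pBR322 (0.25 μg) was incubated with 6 units of topo II in cleavage buffer containing 5 mM MgCl2 at 37 °C for 6 min; the post-strand-passage reactions also received 1 mM APPNHP. Reactions were stopped with SDS and proteinase K, digested at 50 °C for 30 min, heated to 70 °C, and run on 1% agarose gels.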

[20] = target: DNA topoisomerase 2-alpha (Homo sapiens) (UniProt P11388); experiment: Inhibition of human topoisomerase 2alpha-mediated poststrand-passage DNA religation after 6 mins by agarose gel electrophoresis
Method in brief: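 Topo II (6 units) with 0.25 μg supercoiled pBR322 in cleavage buffer with 1 mM APPNHP and 5 mM MgCl2. Cleavage/religation equilibrium set at 37 °C for 6 min. Compound added just before religation, which was started by a rapid shift from 37 to 55 °C for 5 min. SDS stop, then 1% agarose electrophoresis.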

HL-60 [21] = experiment: Induction of DNA damage in human HL60 cells assessed as increased histone H2AX expression after 1 hr by agarose gel electrophoresis; assay type: functional, cell-based
[22] = target: DNA topoisomerase 2-alpha (Homo sapiens) (UniProt P11388); experiment: Inhibition of human topoisomerase 2alpha-mediated decatenation of kDNA after 30 mins by agarose gel electrophoresis in presence of ATP
Method in brief: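 Decatenation of 0.25 μg kDNA by 0.75 unit topo IIα at 37 °C for 30 min. Stopped with SDS. Run on 1% agarose in TAE at 4 V/cm for 2 h and stained with ethidium bromide.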

HL-60 [23] = experiment: Induction of DNA damage in human HL60 cells assessed as increased histone H2AX expression at 20 uM agarose gel electrophoresis; assay type: functional, cell-based; details: TDE = time-dependent effect
HMEC [24] = experiment: Selectivity ratio of IC50 for human HMEC cells to IC50 for 786-O cells
HMEC [25] = experiment: Selectivity ratio of IC50 for human HMEC cells to IC50 for HCT116 cells
HMEC [26] = experiment: Selectivity ratio of IC50 for human HMEC cells to IC50 for Bel7402 cells
HMEC [27] = experiment: Selectivity ratio of IC50 for human HMEC cells to IC50 for SGC7901 cells
HMEC [28] = experiment: Selectivity ratio of IC50 for human HMEC cells to IC50 for PC3 cells
HeLa = experiment: Selectivity ratio of IC50 for human HMEC cells to IC50 for HeLa cells
MCF7 [29] = experiment: Selectivity ratio of IC50 for human HMEC cells to IC50 for MCF7 cells
MDA-MB-468 = experiment: Selectivity ratio of IC50 for human HMEC cells to IC50 for MDA-MB-468 cells
HMEC [30] = experiment: Selectivity ratio of IC50 for human HMEC cells to IC50 for SKOV3 cells
HMEC [31] = experiment: Selectivity ratio of IC50 for human HMEC cells to IC50 for A431 cells

COC1O[C@H](C)[C@@H](C)c2c(C)c3c(c(O)c21)[C@@H]1O[C@H](C)[C@@H](C)c2c(C)c(O)c([C@H]4O[C@H](C)[C@@H](C)c5c(C)c(O)cc(O)c54)c(c21)O3 (stereo not given in full) [TRICITRINOL B]
inactive: Activity (HL-60 [1]) | Activity (HL-60 [2])
4.83 µM: IC50 (A-431)
2: Ratio IC50 (HMEC [24]) | Ratio IC50 (HMEC [25]) | Ratio IC50 (HMEC [26]) | Ratio IC50 (HMEC [27]) | Ratio IC50 (HMEC [28]) | Ratio IC50 (HeLa) | Ratio IC50 (MCF7 [29]) | Ratio IC50 (MDA-MB-468) | Ratio IC50 (HMEC [30]) | Ratio IC50 (HMEC [31])
active: Activity (HCT-116 [3]) | Activity (HCT-116 [4]) | Activity (HL-60 [5]) | Activity (HCT-116 [6]) | Activity (HL-60 [7]) | Activity (HL-60 [8]) Dose-dependent effect | Activity (HCT-116 [9]) Dose-dependent effect | Activity (HL-60 [10]) Dose-dependent effect | Activity (HCT-116 [11]) Dose-dependent effect | Activity (HL-60 [12]) Dose-dependent effect | Activity (HL-60 [13]) Dose-dependent effect | Activity [19] Dose-dependent effect | inhibition [20] Dose-dependent effect | Activity (HL-60 [21]) Dose-dependent effect | inhibition [22] Dose-dependent effect | Activity (HL-60 [23]) tde
4.82 µM: IC50 (HCT-116 [18])
1.28: Ratio IC50 (MCF7 [14])
7.41 µM: IC50 (MCF7 [15])
3.87 µM: IC50 (KB)
5.76 µM: IC50 (MCF7 [17])
7.89 µM: IC50 (HMEC [16])
